# Assay outcomes as filed in PubChem BioAssay.
# The list is not random: actives were taken first. Their share in the collection is about 4.5%.
# PfM18AAP inh-1 – PfM18AAP inhibitors, malaria aminopeptidase, primary screen, biochemical, QFRET, recombinant enzyme; M18 aspartyl aminopeptidase (Plasmodium falciparum 3D7); H-Glu-NHMec fluorogenic cleavage; inhibition, % at 7.35 µM; 290,000 tested, 1.2% active; AID 1822, 2009;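 active means inhibition above the campaign mean inhibition over all tested compounds plus 3 SD, cut at about 28% in these data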;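 further: 0% = plate median of test compound wells and 100% = 2 mM ZnCl2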
# XBP1 UPR activ – activators of adaptive XBP1 UPR arm, primary screen, cell-based, CHO-XBP1 luciferase reporter, luminescence, uHTS | IRE1-XBP1 UPR activation; percent of tunicamycin response, DMSO as zero | activation, % at 20 µM | 330,000 tested, 0.33% active;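 active means versus positive control, 20 µM dose yields 30% or more activation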;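 further: 100% = tunicamycin at 10 µg/mL and 0% = DMSO only wells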
#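 Material: CHO-XBP1 cells stably carrying IRE1-XBP1-driven luciferase reporter | Medium: F12 with 10% serum | Compound dosing: 20 µM single concentration, DMSO 1% | Incubation: Overnight seeding at 37 °C, 6 h compound treatment at 37 °C | Detection: Steady-Glo luminescence read | Read-out basis: % activation of reporter signal versus tunicamycin and DMSO controls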
# UPR CHOP act – activators of apoptotic CHOP UPR arm, primary screen, cell-based, CHO-CHOP luciferase reporter, luminescence, uHTS; UPR activation; percent of tunicamycin response over DMSO baseline; AID 449763, 2010; activation, % at 10 µM; 330,000 tested, 0.34% active;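 active means at 10 µM dose, activation of 40% or more, normalized to positive control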;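 further: 100% = tunicamycin at 10 µg/mL and 0% = DMSO alone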
#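 Test system: CHO-CHOP cells, stable luciferase reporter of PERK-eIF2a-CHOP signalling | Quantity: 500 CHO-CHOP cells per well | Buffer or medium: F12 plus 10% serum | Compound dosing: 10 µM single point, 0.5% DMSO | Schedule: 6 h compound treatment, 37 °C | Signal: Luciferase luminescence | Control set: Tunicamycin high control, DMSO low control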
# CHOP inh – inhibitors of CHOP promoter induction, primary screen, cell-based, unfolded protein response, luciferase reporter; CHO-K1 CHOP-promoter luciferase, tunicamycin-induced, 15-18 h; inhibition, % at 10 µM; 220,000 tested, 3.8% active;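 active means compounds that reduced the stress-induced luciferase reporter signal by more than about 70% of percent inhibition, limit read from the data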;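 further: 0% = tunicamycin plus vehicle and 100% = wells without tunicamycin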
# NS3 helicase inh – inhibitors of HCV NS3 helicase, primary screen, biochemical, Cy5 molecular beacon fluorescence. NS3 helicase DNA unwinding. inhibition, % at 10.9 µM. 290,000 tested, 0.56% active;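 active means inhibition above the mean of all tested compounds plus 3 SD, set per campaign, cut at about 35% in these data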;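 further: 0% = DMSO wells and 100% = thioflavine S control wells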
#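 System: Hepatitis C virus NS3 helicase domain fragment enzyme | Reagent: Annealed dual-labelled DNA beacon duplex, ATP-started | Compound dosing: 10.9 µM single point, 0.8% DMSO | Incubation: 1 h reaction at 25 °C, ATP-initiated | Technique: Cy5 fluorescence | Evaluation: Percent inhibition from t60/t0 fluorescence ratio | Benchmarks: Low DMSO, high thioflavine S at 110 µM | Replication: Singlicate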
# p97 ATPase inh – inhibitors of human p97 ATPase, primary screen, biochemical; Transitional endoplasmic reticulum ATPase (Homo sapiens), P55072; recombinant p97 ATPase, Kinase-Glo ATP luminescence, 3 h; inhibition, % at 8 µM; 220,000 tested, 0.42% active; in the data active means inhibition above about 15%;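 further: 0% = DMSO vehicle and 100% = wells lacking enzyme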
# PfM18AAP inh-2 – PfM18AAP inhibitors, malaria aminopeptidase, confirmation, biochemical, QFRET, recombinant enzyme, triplicate | shares compounds with PfM18AAP inh-1 | H-Glu-NHMec fluorogenic cleavage | inhibition, % at 7.35 µM | 2,400 tested, 28% active | AID 2170, 2009;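 active means mean inhibition over replicate wells above the hit cutoff set for the earlier primary screen, cut at about 29% in these data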;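 further: 0% = median of test compound wells and 100% = 2 mM ZnCl2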
# CTSL1 confirm – cathepsin L1 inhibitors, retest, confirmation, counter-screen for PFM18AAP inhibitor project, biochemical, QFRET, triplicate | purified cathepsin L1, Z-Leu-Arg-MCA fluorescence | 2,400 tested, under 10 active | inhibition, % at 5.96 µM | shares compounds with PfM18AAP inh-1;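 active means average inhibition across replicates above the hit cutoff set in the earlier primary screen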;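 further: 0% = median of test compound wells and 100% = Z-Phe-Ala-diazomethylketone 1 µM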
# The depositor's hits bear a star; · = no result given.
SMILES,PfM18AAP inh-1,XBP1 UPR activ,UPR CHOP act,CHOP inh,NS3 helicase inh,p97 ATPase inh,PfM18AAP inh-2,CTSL1 confirm
O=C(Cn1cncn1)NCc1ccc(Cl)cc1,0,-1,1,19,-8,4,·,·
Cc1ccc(NC(=S)Nn2cnnc2)cc1,77*,-2,-3,15,-7,0,67*,0
O=C(N/N=C/c1ccc(N2CCOCC2)s1)c1ccccc1Br,41*,1,0,2,11,2,-22,7
CCOc1ccc2nc(NCCNC(=S)NCCCN(C)C)c(C#N)cc2c1,2,1,-1,1,-19,4,·,·
CCOc1ccc(S(=O)(=O)N(CC)CC(=O)NCc2ccncc2)cc1,-1,-5,0,·,2,·,·,·
COc1cccc(C(=S)N2CCCC2)c1OC,39*,-1,0,·,1,·,-19,-2
CC(C)CC1NC(C(=O)O)Cc2c1[nH]c1ccccc21 (centres undefined),-2,-3,0,·,8,·,·,·
C=CSc1sc(Cl)c(N2CCOCC2)c1[N+](=O)[O-],5,-1,-1,28,4,3,·,·
O=C(COc1coc(CN2CCc3ccccc32)cc1=O)Nc1ccccc1,·,2,-2,·,·,·,·,·
O=C(NNc1ccc([N+](=O)[O-])cc1)c1ccccc1Cl,50*,-1,0,-18,-2,6,21,0
COc1cc(C)nc(N2CCCC(C(=O)Nc3ccccc3Br)C2)n1 (centres undefined),-6,1,0,6,15,-2,·,·
CC(/C=N/n1cnnc1)=C\c1ccco1,55*,-1,-1,16,10,4,-7,2
COCCCNC(=S)NNC(=O)c1ccoc1C,33*,0,2,3,3,2,-8,-1
Cc1ccc(-c2nc3c(c(=O)c4ccccc4n3C)c(=O)n2-c2ccc(F)cc2)cc1,2,-4,3,8,11,2,·,·
O=C(Nc1cccc(Cl)c1Cl)Nn1cnnc1,84*,-3,1,·,2,·,77*,-3
COc1cc(CN(CCN(C)C)Cc2ccccc2)ccc1OCc1ccccc1,-6,-1,3,·,-68,·,·,·
CC(C)N1CCN(Cc2ccc3c(c2)Cc2ccccc2-3)CC1CCO (centres undefined),10,2,-1,-6,-20,1,·,·
Cc1ccc(N=C(NO)c2nonc2N)c(C)c1,34*,-2,-1,11,-8,2,6,0
Cc1nnc(N/N=C/c2cc(C)n(-c3ccc(F)cc3)c2C)n1N,53*,2,2,14,-3,8,23,-6
O=C(C1CC(=O)N(c2ccc3c(c2)OCCO3)C1)N1CCN(c2ccccc2O)CC1 (centres undefined),34*,-3,0,·,0,·,5,1
N#C/C(=C\c1ccc(-c2cccc(C(F)(F)F)c2)o1)C(=O)Nn1cnnc1,33*,3,0,18,18,2,16,8
O=C1CCc2cc(NS(=O)(=O)c3ccc(Cl)cc3)cc3c2N1CC3,·,-4,-1,·,·,·,·,·
CCOc1cc(/C=C2\CN(C)C/C(=C\c3ccc(O)c(OCC)c3)C2=O)ccc1O,44*,-4,44*,·,-28,·,10,7
CCC(C(=O)Nc1ncn[nH]1)(C(F)(F)F)C(F)(F)F,53*,-4,0,23,7,-3,69*,-6
COc1cccc2cc(C(=O)N(Cc3ccccc3)CC3CCCO3)c(=O)oc12 (centres undefined),35*,-1,0,-1,8,-6,-29,-1
SMILES,PfM18AAP inh-1,XBP1 UPR activ,UPR CHOP act,CHOP inh,NS3 helicase inh,p97 ATPase inh,PfM18AAP inh-2,CTSL1 confirm
COc1ccccc1Nc1nc(-c2sc(NC(=O)c3ccccc3)nc2C)cs1,-11,0,0,36,-6,5,·,·
O=C(NNc1cc(C(F)(F)F)ccc1Cl)c1ccc(=O)[nH]c1,44*,-1,-1,·,7,·,19,2
Cc1ccc(/C=C2/Sc3ccccc3N(CC(=O)NCC3CCCO3)C2=O)cc1 (centres undefined),3,-1,1,·,-9,·,·,·
Cc1cc(F)ccc1S(=O)(=O)Nc1ccccc1C(=O)Nc1ncn[nH]1,49*,-5,0,-3,10,-6,48*,0
CC(=O)c1c(C(C)=O)c(C)n(-c2ccc(N)c(C)c2)c1C,32*,0,-1,27,-4,-2,-40,0
N#Cc1c(/N=C/c2cccs2)sc2c1CCCCC2,34*,-1,-2,36,3,1,-23,7
CC(NC(=O)C(=O)NN=C1CCCC1)c1ccccc1 (centres undefined),3,-1,2,-8,6,-4,·,·
CCOc1cc(/C=C2\SC(N)=NC2=O)ccc1O,38*,1,0,·,9,·,-16,0
N/C(Cc1ccc(Cl)cc1)=N\OC(=O)Cc1ccc([N+](=O)[O-])cc1,-8,-2,2,2,-1,-4,·,·
CCOc1ccccc1NC(=S)Nn1cnnc1,74*,-2,0,·,6,·,56*,5
CSc1nc2oc3c(c2c2nncn12)CC(C)(C)SC3,32*,-2,-1,-15,-6,2,-6,-10
O=C(O)c1ccc(N/N=C/c2ccc(-c3cccc(Cl)c3)o2)cc1,0,2,3,-6,-8,8,·,·
CCN(CC)c1ccc(C=Nc2ccc(C)cc2)c(O)c1,13,2,3,-20,-8,-7,·,·
CCN(CC)S(=O)(=O)c1ccc(N/N=C/c2cc(OC)ccc2O)nc1,57*,-1,-1,63,-11,-5,-9,1
